Laboratory results reported in ChEMBL document CHEMBL4038291, “Discovery of novel benzothienoazepine derivatives as potent inhibitors of respiratory syncytial virus” (Bioorg Med Chem Lett, 2017).
pIC50: −log10 of the molar value. Calls of active or inactive are those of the source. The rule behind the calls is not given here.

Key:
[1] = Inhibition of RSV A2 RNA-directed RNA polymerase L infected in human Hep2 cells assessed as reduction in virus-induced cytopathic effect measured after 5 days by resazurin dye based fluorescence assay; assay type: cell-based; conditions: human respiratory syncytial virus, HEp-2, 120 h
Method in brief: (§1)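 Read-out is cytopathic effect of RSV infection in HEp-2 cells. IC50 is the concentration reducing CPE by 50%. Values averaged from 2 experiments.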

[2] = Inhibition of Respiratory syncytial virus B WST RNA-directed RNA polymerase L infected in human Hep2 cells assessed as reduction in virus-induced cytopathic effect measured after 6 days by resazurin dye based fluorescence assay; assay type: cell-based; conditions: HEp-2, 144 h; method in brief: as §1
[3] = Cytotoxicity against human Hep2 cells; assay type: cell-based; conditions: HEp-2 cells
[4] = test system: Human respiratory syncytial virus A2; test: Antiviral activity against Respiratory syncytial virus A2 infected in human Hep2 cells at 0.001 to 3.125 ug/ml after 6 passages; assay type: functional, cell-based
[5] = test system: Human respiratory syncytial virus A2; test: Inhibition of Respiratory syncytial virus A2 RNA-directed RNA polymerase L by luciferase reporter-based RSV minigenome assay
[6] = biological target: T1, Protein M2-1 (Human respiratory syncytial virus A (strain A2)) (UniProt P04545); test: Inhibition of Respiratory syncytial virus A2 M2-1 by luciferase reporter-based RSV minigenome assay
T1 sequence (whole entry): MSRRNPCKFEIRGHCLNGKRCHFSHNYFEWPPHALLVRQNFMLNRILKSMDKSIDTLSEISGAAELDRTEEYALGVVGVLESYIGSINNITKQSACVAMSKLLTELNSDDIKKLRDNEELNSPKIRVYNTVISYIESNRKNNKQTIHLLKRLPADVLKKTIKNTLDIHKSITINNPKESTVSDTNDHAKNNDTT

[7] = test system: Human respiratory syncytial virus A strain Long; test: Antiviral activity against human respiratory syncytial virus A strain long infected in cotton rat assessed as reduction in lung viral load administered intranasally pretreated for 4 hrs followed by viral infection measured after 4 days by plaque assay; assay type: functional
[8] = test system: Human respiratory syncytial virus A strain Long; test: Antiviral activity against human respiratory syncytial virus A strain long infected in cotton rat assessed as reduction in NS1 expression administered intranasally pretreated for 4 hrs followed by viral infection measured after 4 days by RT-qPCR analysis; assay type: functional
[9] = biological target: T2, Nucleoprotein (Human respiratory syncytial virus A (strain A2)) (UniProt P03418); test: (§2) Inhibition of Respiratory syncytial virus A2 protein N by luciferase reporter-based RSV minigenome assay
T2 sequence (whole entry): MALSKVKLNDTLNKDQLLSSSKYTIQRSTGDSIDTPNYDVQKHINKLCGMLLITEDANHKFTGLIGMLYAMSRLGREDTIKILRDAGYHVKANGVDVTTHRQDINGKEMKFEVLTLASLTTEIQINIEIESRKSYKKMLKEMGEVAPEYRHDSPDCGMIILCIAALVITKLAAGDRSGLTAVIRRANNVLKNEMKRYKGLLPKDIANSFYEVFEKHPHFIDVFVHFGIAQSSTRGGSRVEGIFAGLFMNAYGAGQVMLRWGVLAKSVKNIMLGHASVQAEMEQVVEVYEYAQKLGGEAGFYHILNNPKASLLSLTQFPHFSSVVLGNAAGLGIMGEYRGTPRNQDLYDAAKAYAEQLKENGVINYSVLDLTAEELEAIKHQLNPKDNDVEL

[10] = biological target: T3, Nucleoprotein (Human respiratory syncytial virus A (strain A2), UniProt P03418); test: as §2
T3 sequence (P03418 whole entry): T2 sequence (whole entry)

[11] = biological target: Phosphoprotein (Human respiratory syncytial virus A (strain A2)) (UniProt P03421); test: (§3) Inhibition of Respiratory syncytial virus A2 protein P by luciferase reporter-based RSV minigenome assay
Sequence of Phosphoprotein (Human respiratory syncytial virus A (strain A2)) (P03421 whole entry): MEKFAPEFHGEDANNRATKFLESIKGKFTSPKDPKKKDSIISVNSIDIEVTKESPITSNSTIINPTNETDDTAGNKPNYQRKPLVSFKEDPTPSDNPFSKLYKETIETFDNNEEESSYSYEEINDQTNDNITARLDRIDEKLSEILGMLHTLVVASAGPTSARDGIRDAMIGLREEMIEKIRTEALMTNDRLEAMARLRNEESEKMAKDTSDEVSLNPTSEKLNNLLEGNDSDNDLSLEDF

[12] = biological target: Phosphoprotein (Human respiratory syncytial virus A (strain A2), UniProt P03421); test: as §3
Sequence of Phosphoprotein (P03421 whole entry): as above

[13] = Antiviral activity against human respiratory syncytial virus A strain long infected in cotton rat assessed as reduction in plaque forming units in lungs at 0.33 to 3.3 mg/ml administered intranasally pretreated for 4 hrs followed by viral infection measured after 4 days; assay type: functional

| Compound | pIC50 [1] | pIC50 [2] | CC50 [3] [nM] | also measured |
| --- | --- | --- | --- | --- |
| COc1ccc(C(=O)Nc2ccc(C(=O)N3CCc4cc(-c5nc6ccccc6[nH]5)sc4-c4ccccc43)cc2)c(N2CC3(CCOCC3)C2)n1 | 9.30 | 7.42 | > 14300 | – |
| O=C(Nc1ccc(C(=O)N2CCc3cc(-c4nc5cc(C(F)(F)F)ccc5[nH]4)sc3-c3ccccc32)cc1)c1cccnc1N1CC2(CCOCC2)C1 | 8.51 | < 5.87 | > 13600 | – |
| Cc1cnc(N2CC3(CCOCC3)C2)c(C(=O)Nc2ccc(C(=O)N3CCc4cc(-c5nc(C)c(C)[nH]5)sc4-c4ccccc43)cc2)c1 | 8.80 | 8.21 | > 15100 | – |
| Cc1cnc(N2CC3(CCOCC3)C2)c(C(=O)Nc2ccc(C(=O)N3CCc4cc(-c5ncc(C)[nH]5)sc4-c4ccccc43)cc2)c1 | 9.15 | 8.48 | > 15500 | – |
| Cc1cnc(N2CC3(CCOCC3)C2)c(C(=O)Nc2ccc(C(=O)N3CCc4cc(-c5cc6ccccn6n5)sc4-c4ccccc43)cc2)c1 | 9.15 | 8.09 | > 14600 | – |
| O=C(Nc1ccc(C(=O)N2CCc3cc(-c4cc5ccccc5[nH]4)sc3-c3ccccc32)cc1)c1cccnc1N1CC2(CCOCC2)C1 | 8.82 | 5.99 | > 15000 | – |
| O=C(Nc1ccc(C(=O)N2CCc3cc(-c4nc5ccccc5[nH]4)sc3-c3ccccc32)cc1)c1cccnc1N1CC2(CCOCC2)C1 | 9.10 | 7.22 | > 14900 | – |
| O=C(Nc1ccc(C(=O)N2CCc3cc(-c4nc5cc(Cl)ccc5[nH]4)sc3-c3ccccc32)cc1)c1cccnc1N1CC2(CCOCC2)C1 | 8.80 | 6.79 | > 14200 | – |
| O=C(Nc1ccc(C(=O)N2CCc3cc(-c4nc5c(Cl)cccc5[nH]4)sc3-c3ccccc32)cc1)c1cccnc1N1CC2(CCOCC2)C1 | 9.10 | 7.51 | > 14200 | – |
| CC(C)c1cnc(N2CC3(CCOCC3)C2)c(C(=O)Nc2ccc(C(=O)N3CCc4cc(-c5nc6ccccc6[nH]5)sc4-c4ccccc43)cc2)c1 | 8.24 | < 5.85 | > 14100 | – |
| O=C(Nc1ccc(C(=O)N2CCc3cc(-c4nc5c(C(F)(F)F)cccc5[nH]4)sc3-c3ccccc32)cc1)c1cccnc1N1CC2(CCOCC2)C1 | 9.22 | 7.41 | > 13600 | – |
| O=C(Nc1ccc(C(=O)N2CCc3cc(-c4nc5cnccc5[nH]4)sc3-c3ccccc32)cc1)c1cccnc1N1CC2(CCOCC2)C1 | 8.12 | 6.07 | > 14900 | – |
| O=C(NC1CC1)c1cc2c(s1)-c1ccccc1N(C(=O)c1ccc(NC(=O)c3cccnc3N3CC4(CCOCC4)C3)cc1)CC2 | 8.66 | 6.54 | 6410 | – |
| N#Cc1ccc2[nH]c(-c3cc4c(s3)-c3ccccc3N(C(=O)c3ccc(NC(=O)c5cccnc5N5CC6(CCOCC6)C5)cc3)CC4)nc2c1 | 9.30 | 6.79 | > 14400 | – |
| CCc1cnc(N2CC3(CCOCC3)C2)c(C(=O)Nc2ccc(C(=O)N3CCc4cc(-c5nc6ccccc6[nH]5)sc4-c4ccccc43)cc2)c1 | 9.15 | 7.88 | > 14300 | – |
| Cc1cccc2[nH]c(-c3cc4c(s3)-c3ccccc3N(C(=O)c3ccc(NC(=O)c5cccnc5N5CC6(CCOCC6)C5)cc3)CC4)nc12 | 9.22 | 7.28 | > 14600 | – |
| O=C(Nc1ccc(C(=O)N2CCc3cc(-c4nc5ccccc5[nH]4)sc3-c3ccccc32)cc1)c1ccc(C(F)(F)F)nc1N1CC2(CCOCC2)C1 | 8.14 | < 5.87 | > 13600 | – |
| Cc1ccnc(N2CC3(CCOCC3)C2)c1C(=O)Nc1ccc(C(=O)N2CCc3cc(-c4nc5ccccc5[nH]4)sc3-c3ccccc32)cc1 | – | < 5.83 | – | – |
| O=C(Nc1ccc(C(=O)N2CCc3cc(-c4nc5cncnc5[nH]4)sc3-c3ccccc32)cc1)c1cccnc1N1CC2(CCOCC2)C1 | 7.88 | < 5.83 | > 14900 | – |
| N#Cc1cccc2[nH]c(-c3cc4c(s3)-c3ccccc3N(C(=O)c3ccc(NC(=O)c5cccnc5N5CC6(CCOCC6)C5)cc3)CC4)nc12 | 9.22 | 7.16 | > 14400 | – |
| Cc1cnc(N2CC3(CCOCC3)C2)c(C(=O)Nc2ccc(C(=O)N3CCc4cc(-c5nc6cccc(F)c6[nH]5)sc4-c4ccccc43)cc2)c1 | 8.85 | 8.68 | > 14300 | Activity [4]: inactive; inhibition [5]: Dose-dependent effect; inhibition [6]: Dose-dependent effect; Activity [7]: Active; Activity [8]: Dose-dependent effect; inhibition [9]: Dose-dependent effect; pIC50 [10]: 8.70; inhibition [11]: Dose-dependent effect; pIC50 [12]: 8.70; Activity [13]: <2.3 log10PFU |
| O=C(Nc1ccc(C(=O)N2CCc3cc(-c4nc5c(F)cccc5[nH]4)sc3-c3ccccc32)cc1)c1cccnc1N1CC2(CCOCC2)C1 | 8.80 | 7.04 | > 14600 | – |
| Cc1cnc(N2CC3(CCOCC3)C2)c(C(=O)Nc2ccc(C(=O)N3CCc4cc(-c5cn6ccccc6n5)sc4-c4ccccc43)cc2)c1 | 8.74 | 7.84 | > 14600 | – |
| O=C(Nc1ccccc1)c1cc2c(s1)-c1ccccc1N(C(=O)c1ccc(NC(=O)c3cccnc3N3CC4(CCOCC4)C3)cc1)CC2 | 9.30 | 6.55 | > 14900 | – |
| O=C(Nc1ccc(C(=O)N2CCc3cc(-c4nc5ccccc5o4)sc3-c3ccccc32)cc1)c1cccnc1N1CC2(CCOCC2)C1 | 7.25 | < 5.82 | > 14900 | – |
| Cc1cnc(N2CC3(CCOCC3)C2)c(C(=O)Nc2ccc(C(=O)N3CCc4cc(-c5nc6ccccc6[nH]5)sc4-c4ccccc43)cc2)c1 | 9.30 | 8.28 | > 14600 | – |
| Cc1ccc(C(=O)Nc2ccc(C(=O)N3CCc4cc(-c5nc6ccccc6[nH]5)sc4-c4ccccc43)cc2)c(N2CC3(CCOCC3)C2)n1 | 9.10 to 9.52 | 7.88 to 8.28 | > 14600 | – |
